Among the data in ChEMBL document CHEMBL3120071, “Biologically active eremophilane-type sesquiterpenes from Camarops sp., an endophytic fungus isolated from Alibertia macrophylla” (J Nat Prod, 2014) are IC50, Activity and viability values, retold here.

A short description of data set [1]: Antioxidant activity […] assessed as xanthine/xanthine oxidase-induced ROS scavenging activity by WST-1 assay. It counts as functional. The gist of the method: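 Superoxide was generated by xanthine/xanthine oxidase and detected as reduction of the tetrazolium salt WST-1 to a soluble formazan (modified Tan and Berridge method). Quercetin was the positive control.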
Background: Formazan colour is commonly taken as a measure of viable cells.

Data set [2] can be described thus: Cytotoxicity against human neutrophils at < 100 uM after 60 mins by trypan blue exclusion assay. The format is cell-based. Particulars: neutrophil, 1 h. The gist of the method: (§1)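 Human neutrophil viability was assessed by trypan blue exclusion after compound exposure at up to 100 μM for up to 60 min, including 10 μM, the concentration used in the respiratory burst studies.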

Data set [3] can be described thus: Antioxidant activity […] assessed as […] HOCl scavenging activity by spectrophotometry. The format is functional. The method in brief: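 Cell-free HOCl scavenging. HOCl was made by diluting commercial bleach and quantified at 292 nm (ε = 350 mol−1 cm−1). It reacts with taurine to give taurine chloramine, which oxidizes TMB. Absorbance was read at 655 nm, with quercetin as the positive control.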

For data set [4], the target named is T1, Myeloperoxidase (Homo sapiens, UniProt P05164).
T1 sequence (P05164 whole entry): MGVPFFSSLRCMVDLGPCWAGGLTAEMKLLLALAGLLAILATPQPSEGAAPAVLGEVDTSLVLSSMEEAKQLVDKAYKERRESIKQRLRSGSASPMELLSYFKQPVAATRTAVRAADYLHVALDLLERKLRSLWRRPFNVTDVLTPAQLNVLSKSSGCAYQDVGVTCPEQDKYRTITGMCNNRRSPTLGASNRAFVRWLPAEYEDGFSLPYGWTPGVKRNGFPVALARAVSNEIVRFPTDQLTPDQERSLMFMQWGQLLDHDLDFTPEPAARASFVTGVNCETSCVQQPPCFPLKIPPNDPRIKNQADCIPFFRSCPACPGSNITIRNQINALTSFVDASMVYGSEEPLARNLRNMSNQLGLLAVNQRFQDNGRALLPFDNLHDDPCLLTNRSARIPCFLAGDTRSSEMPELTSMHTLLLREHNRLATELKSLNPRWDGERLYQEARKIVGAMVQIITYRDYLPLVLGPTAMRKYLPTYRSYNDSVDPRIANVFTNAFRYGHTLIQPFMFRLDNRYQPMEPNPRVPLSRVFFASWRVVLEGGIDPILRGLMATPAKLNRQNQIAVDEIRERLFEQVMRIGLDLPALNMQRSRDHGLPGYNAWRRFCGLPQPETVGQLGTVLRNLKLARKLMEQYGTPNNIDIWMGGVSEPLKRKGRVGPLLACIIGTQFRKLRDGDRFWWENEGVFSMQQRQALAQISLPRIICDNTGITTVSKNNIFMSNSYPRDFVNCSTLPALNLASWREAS
Briefly: Inhibition of myeloperoxidase (unknown origin) using HOCl/taurine as substrate assessed as inhibition of taurine chloramine production by spectrophotometry. The format is single protein. The gist of the method:
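MPO, quantified by absorbance at 430 nm (ε = 89 000 mol−1 cm−1 per heme), chlorinating activity was measured. The HOCl produced reacts with taurine to give taurine chloramine, which oxidizes TMB to a blue product read at 655 nm. 5-Fluorotryptamine was the positive control.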

Data set [5] can be described thus: (§2) Antioxidant activity in human neutrophils assessed as inhibition of oxidative burst-induced ROS production by chemiluminescence assay. The format is functional, cell-based. Conditions: Neutrophil. The gist of the method:
(§3)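 Human neutrophils were isolated and the respiratory burst was stimulated. Total ROS were measured by luminol-enhanced chemiluminescence (LumCL). DMSO replaced compound in the blanks, taken as 100%. Quercetin and apocynin served as positive controls, and IC50 was taken from concentration–response data.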

Data set [6] deals with Neutrophil. The description is as §2. It counts as functional, cell-based. The gist of the method: as §3
Data set [7] is described as follows: Cytotoxicity against human neutrophils assessed as cell viability at 10 uM by trypan blue exclusion assay. It counts as functional. Particulars: Neutrophil, read-out: Activity. The gist of the method:
as §1

With `CCC(C)CC(C)CC(O)(CO)C(=O)O[C@@H]1CC[C@H](C)[C@@]2(C)C=C([C@@H](C)CO)C(=O)C=C12` (stereo not given in full), the 50% inhibitory concentration (IC50) – broadly, the concentration at which inhibition is half-maximal – is over 100 µM in data set [1], over 100 µM in data set [3], over 100 µM in data set [4] and 4.17 µM in data set [5]. Besides, the Activity result in data set [2] is “Non-toxic”; in data set [6], “Dose-dependent effect”. Further, the viability at 10 µM in data set [7] was over 98%.

`CCC(C)CC(C)CC(O)(CO)C(=O)O[C@@H]1CC[C@H](C)[C@@]2(C)C=C([C@H](C)CO)C(=O)C=C12` (stereo not given in full): the IC50 in data set [1] was over 100 µM; in data set [3] it was over 100 µM; in data set [4], over 100 µM; in data set [5] it was 5.9 µM. The Activity entry in data set [2] is “Non-toxic”; in data set [6], “Dose-dependent effect”. In addition, in data set [7], the viability at 10 µM was over 98%.

For the molecule `COc1cc(C(C)=O)ccc1O` [APOCYNIN], in data set [5], the IC50 is 3.9 µM.

Regarding `O=c1c(O)c(-c2ccc(O)c(O)c2)oc2cc(O)cc(O)c12` [QUERCETIN], the IC50 in data set [5] worked out at 4.86 µM.

Consider `C=C(CO)[C@@]12O[C@@H]1[C@@]1(C)C(=CC2=O)[C@H](OC(=O)C(C)CC(C)CC(C)CC)CC[C@@H]1C` (stereo not given in full) [XYLARENONE C], for which the IC50 in data set [1] was over 100 µM; in data set [3], over 100 µM; in data set [4], over 100 µM; in data set [5], 6.13 µM. The Activity result in data set [2] is “Non-toxic”; in data set [6], “Dose-dependent effect”. Besides, the viability at 10 µM in data set [7] is over 98%.

In the case of `C=C(CO)[C@@]12O[C@@H]1[C@@]1(C)C(=CC2=O)[C@H](OC(=O)C(O)(CO)CC(C)CC(C)CC)CC[C@@H]1C` (stereo not given in full) [XYLARENONE D], the IC50 was over 100 µM in data set [1], over 100 µM in data set [3], over 100 µM in data set [4] and 5.73 µM in data set [5]. Besides, the results for the Activity entry in data set [2] and in data set [6] were “Non-toxic” and “Dose-dependent effect”, respectively. Moreover, the viability at 10 µM in data set [7] is over 98%.
